Series [1] concerns Aspergillus fumigatus. The experiment in a line: Antifungal activity against Aspergillus fumigatus. Type of series: functional, organism-based. In a few lines:
(§1)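 Samples in DMSO serially diluted in 0.9% saline, tested in duplicate; inocula set against 0.5 McFarland standard (absorbance 630 nm) and diluted in broth to recommended levels. Growth, solvent and media controls included. Read at 630 nm, or fluorescence 544ex/590em for M. intracellulare (modified Alamar Blue), before and after incubation; IC50 from percent growth versus concentration.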

The subject of series [2] is Plasmodium falciparum. The experiment in a line: Antimalarial activity against Plasmodium falciparum D6. The series is classed as functional, organism-based. The essentials: (§2)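 P. falciparum-infected erythrocytes at 2% parasitemia, 2% hematocrit in RPMI 1640 with 10% human serum and 60 µg/mL amikacin, exposed to serial dilutions 72 h at 37 °C under 90% N2/5% O2/5% CO2. Parasite LDH measured with Malstat reagent then NBT/PES, stopped with 5% acetic acid, A650; IC50 from dose–response. DMSO 0.25% vehicle.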

Series [3] deals with Mycobacterium intracellulare. Briefly: Antimicrobial activity against Mycobacterium intracellular. The series is classed as functional, organism-based. In a few lines:
as §1

In series [4] the test system is Plasmodium falciparum. The experiment in a line: Antimalarial activity against Plasmodium falciparum W2. Type of series: functional, organism-based. The essentials:
as §2

Series [5] has as its system Leishmania donovani. The experiment in a line: Antileishmanial activity against Leishmania donovani promastigotes after 48 hrs by Alamar blue assay. Type of series: functional, organism-based. In a few lines:
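L. donovani promastigotes grown in RPMI 1640 + 10% fetal calf serum at 26 °C; 3-day culture diluted to 5 × 10^5/mL, drug dilutions made directly in suspension, 48 h at 26 °C. Alamar blue fluorescence 544 nm ex/590 nm em; IC50 and IC90 from percent growth vs concentration curves.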

In series [6] the test system is Vero. Briefly: Cytotoxicity against Vero cells up to 4.76 ug/mL by neutral red assay. Type of series: cell-based. As to conditions: chlorocebus sabaeus.
Series [7] has as its system Staphylococcus aureus. Briefly: Antibacterial activity against methicillin-resistant Staphylococcus aureus. The series is classed as functional, organism-based. The essentials:
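Samples in DMSO, serially diluted in 0.9% saline, tested in duplicate. Inoculum set against the 0.5 McFarland standard by absorbance at 630 nm, then diluted in broth. Growth, solvent and media controls included. Absorbance read at 630 nm before and after incubation. IC50 taken from percent growth versus concentration. Inactivity was scored at 20 µg/mL.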

Series [8] relates to Cryptococcus neoformans. Briefly: Antifungal activity against Cryptococcus neoformans at 20 ug/mL. The series is classed as functional, organism-based.
Series [9] deals with LLC-PK1. Briefly: Cytotoxicity against LLC-PK1 cells up to 4.76 ug/mL by neutral red assay. Type of series: cell-based, Sus scrofa. The following applies: pig.
The subject of series [10] is Candida albicans. The experiment in a line: Antifungal activity against Candida albicans. Type of series: functional, organism-based. In a few lines:
as §1

Series [11] concerns Vero. The experiment in a line: Cytotoxicity against Vero cells by neutral red assay. As to conditions: chlorocebus sabaeus. Type of series: cell-based. The essentials: (§3)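 Cells seeded 25,000/well, grown 24 h, then exposed to samples 48 h; viable cells quantified by neutral red uptake. IC50 taken from logarithmic plots of growth inhibition versus concentration; DMSO vehicle control.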

The subject of series [12] is Cryptococcus neoformans. Briefly: Antifungal activity against Cryptococcus neoformans. The series is classed as functional, organism-based. The essentials: as §1
For series [13], the system named is LLC-PK1. The experiment in a line: Cytotoxicity against LLC-PK1 cells by neutral red assay. Type of series: cell-based. The following applies: Sus scrofa. In a few lines: as §3

In brackets after ≈: the same amount, converted by molar mass. Activity calls are given as the source filed them. The calls are words filed in the database; no cut-off is given here.

Regarding `CC(C)CC(=O)c1c(O)c(C=O)c(O)c(C=O)c1O` [JENSENONE], the result in series [1], in [2], in series [3], in series [4] and in [8] was inactive. Moreover, the IC50 is 19 µg/mL (≈ 71.4 µM) in series [5], 20 µg/mL (≈ 75.1 µM) in [7] and 5.5 µg/mL (≈ 20.7 µM) in series [10]. It took 35 µg/mL (≈ 131 µM) to reach the 90% level in [5] (IC90). The Activity result in [6] and in [9] was “Not Active” each time.

Consider `Cc1c(O)c(C=O)c(O)c(C(=O)CC(C)C)c1O` [GRANDINOL], for which the outcome in [1], in [2], in series [3] and in [4] was inactive. Moreover, the IC50 in series [11] is 8 µg/mL (≈ 31.7 µM); in [12] it was 10 µg/mL (≈ 39.6 µM); in [5], 21 µg/mL (≈ 83.2 µM); in [7], 8 µg/mL (≈ 31.7 µM); in series [13], 7 µg/mL (≈ 27.7 µM); in series [10], 10 µg/mL (≈ 39.6 µM). This molecule also came in with a 90% effect concentration (IC90) in series [5] of 39 µg/mL (≈ 155 µM).

Source of the values: ChEMBL document CHEMBL1144532, “Antiprotozoal and antimicrobial activities of O-alkylated and formylated acylphloroglucinols” (Bioorg Med Chem, 2007).
